These results are taken from ChEMBL document CHEMBL1773037, “Evaluation of superior BACE1 cleavage sequences containing unnatural amino acids” (Bioorg Med Chem, 2011).

Non-standard residues stand in square brackets, D forms with d. Residues, ends and D or L forms follow the SMILES beside them. 2Thi = N[C@@H](Cc1cccs1)C(=O)O; Nva = CCC[C@H](N)C(=O)O

Experiment [1] concerns the target Beta-secretase 1 (Homo sapiens) (UniProt P56817). Briefly: Activity of recombinant BACE assessed as substrate cleavage after 1 hr by HPLC analysis.
Experiment [2] shares this target. Briefly: Activity of recombinant BACE assessed as retention time of substrate by HPLC method.
Experiment [3] shares this target. Put plainly: Activity of recombinant BACE assessed as retention time of N-terminal fragment by HPLC method.
Experiment [4] has the same target. Briefly: Activity of recombinant BACE assessed as retention time of C-terminal fragment by HPLC method.
Experiment [5] has the same target. Put plainly: Activity of recombinant BACE assessed as substrate cleavage upto 3 hrs by HPLC analysis. The gist of the method:
(§1)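 Individually synthesized, purified substrates at 300 µM in 40 mM AcONa buffer, pH 4.5, 37 °C. rBACE1 used at 60 nM (P1, P4 substrates), 30 nM (P2, P3 substrates) or 10 nM (P1' substrates and the dodecapeptide). Aliquots taken at 0, 1 and 3 h, quenched with 7 M GuHCl, and the decrease in each substrate peak monitored by HPLC.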

For experiment [6] the target is unchanged. Briefly: Activity of recombinant BACE assessed as substrate cleavage at 300 uM after 3 hrs by HPLC analysis. Summed up: as §1

Beta-secretase 1 (Homo sapiens), sequence (P56817 whole entry): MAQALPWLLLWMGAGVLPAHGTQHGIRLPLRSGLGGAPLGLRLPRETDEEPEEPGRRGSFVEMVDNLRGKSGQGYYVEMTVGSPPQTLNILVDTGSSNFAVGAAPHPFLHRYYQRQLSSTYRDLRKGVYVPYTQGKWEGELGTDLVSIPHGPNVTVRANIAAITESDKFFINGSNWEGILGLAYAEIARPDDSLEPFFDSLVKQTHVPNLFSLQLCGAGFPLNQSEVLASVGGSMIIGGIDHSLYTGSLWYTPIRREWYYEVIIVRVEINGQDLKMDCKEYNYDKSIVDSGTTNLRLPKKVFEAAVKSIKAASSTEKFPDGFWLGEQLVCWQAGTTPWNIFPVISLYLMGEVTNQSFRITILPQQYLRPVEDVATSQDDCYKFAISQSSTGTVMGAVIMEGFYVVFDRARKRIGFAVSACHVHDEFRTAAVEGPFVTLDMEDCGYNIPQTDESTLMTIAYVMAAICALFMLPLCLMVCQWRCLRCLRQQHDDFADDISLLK

For `CC[C@H](C)[C@H](N)C(=O)N[C@@H](CCCCN)C(=O)N[C@H](C(=O)N[C@@H](CCC(=O)O)C(=O)N[C@@H](CCC(=O)O)C(=O)N[C@H](C(=O)N[C@@H](CO)C(=O)N[C@@H](CCC(=O)O)C(=O)N[C@H](C(=O)N[C@@H](CC(N)=O)C(=O)N[C@@H](CC(C)C)C(=O)N[C@@H](CC(=O)O)C(=O)N[C@@H](C)C(=O)N[C@@H](CCC(=O)O)C(=O)N[C@@H](Cc1ccccc1)C(=O)N[C@@H](CCCNC(=N)N)C(=O)N[C@@H](Cc1cnc[nH]1)C(=O)N[C@@H](CC(=O)O)C(=O)N[C@@H](CO)C(=O)NCC(N)=O)C(C)C)[C@@H](C)CC)[C@@H](C)O`, the Activity in experiment [1] amounted to 20%. Also, the retention time in experiment [2] was 0.297 h; in experiment [3], 0.289 h; in experiment [4], 0.082 h.
As to `CCC[C@H](NC(=O)[C@H](Cc1cccs1)NC(=O)[C@H](Cc1cccs1)NC(=O)[C@@H](NC(=O)[C@H](CCC(=O)O)NC(=O)[C@H](CO)NC(=O)[C@@H](N)[C@@H](C)CC)[C@@H](C)CC)C(=O)N[C@@H](C)C(=O)N[C@@H](CCC(=O)O)C(=O)N[C@@H](Cc1ccccc1)C(=O)N[C@@H](CCCNC(=N)N)C(=O)N[C@@H](Cc1cnc[nH]1)C(N)=O` (H-ISEI[2Thi][2Thi][Nva]AEFRH-NH2), the Activity in experiment [5] is 90%. Further, the retention time in experiment [2] is 0.658 h.
With `CC[C@H](C)[C@H](N)C(=O)N[C@@H](CO)C(=O)N[C@@H](CCC(=O)O)C(=O)N[C@H](C(=O)N[C@@H](CC(N)=O)C(=O)N[C@@H](CC(C)C)C(=O)N[C@@H](CC(=O)O)C(=O)N[C@@H](C)C(=O)N[C@@H](CCC(=O)O)C(=O)N[C@@H](Cc1ccccc1)C(=O)N[C@@H](CCCNC(=N)N)C(=O)N[C@@H](Cc1cnc[nH]1)C(N)=O)C(C)C` (H-ISEVNLDAEFRH-NH2), the Activity in experiment [5] amounted to 10%; in experiment [6], 50%. Moreover, the retention time in experiment [2] was determined as 0.487 h; in experiment [3], 0.429 h; in experiment [4], 0.217 h.
